The subject of test [1] is Staphylococcus aureus. Put plainly: Antibacterial activity against methicillin-sensitive Staphylococcus aureus MTCC 737 assessed as growth inhibition by broth microdilution method. In kind it is functional. The essentials:
(§1)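 Broth microdilution per CLSI; compounds serially diluted in autoclaved water. Bacteria grown 6 h in suitable media, diluted to 10⁵ CFU/mL; compound added to bacterial suspension, incubated at 37 °C, OD600 read. Triplicate wells, experiment done at least twice; mean OD versus concentration sigmoidally fitted, MIC taken where OD equals no-bacteria control.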

Test [2] deals with Staphylococcus aureus. Put plainly: Antibacterial activity against methicillin-resistant Staphylococcus aureus ATCC 33591 assessed as growth inhibition by broth microdilution method. The class given is functional. The essentials:
(§2)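 Broth microdilution per CLSI; compounds serially diluted in sterile water, added to bacteria at 10^5 CFU/mL (diluted from 6 h cultures). Incubated at 37 °C, OD600 read. Triplicate wells, experiment done at least twice. Mean OD plotted against concentration and fitted sigmoidally; MIC taken where OD matches the no-bacteria control.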

For test [3], the system named is Staphylococcus aureus. Put plainly: Antibacterial activity against vancomycin-intermediate-resistant Staphylococcus aureus assessed as growth inhibition by broth microdilution method. The class given is functional. The essentials: as §2
Test [4] deals with Enterococcus faecium. Put plainly: Antibacterial activity against vancomycin-sensitive Enterococcus faecium ATCC 19634 assessed as growth inhibition by broth microdilution method. In kind it is functional. Summed up:
as §1

Test [5] relates to Enterococcus faecium. Put plainly: Antibacterial activity against vancomycin-resistant VanA phenotype of Enterococcus faecium ATCC 51559 assessed as growth inhibition by broth microdilution method. In kind it is functional. The essentials:
as §2

Test [6] concerns Staphylococcus aureus. Put plainly: Antibacterial activity against methicillin-resistant Staphylococcus aureus ATCC 33591 assessed as induction of membrane depolarization at 10 uM measured for 10 mins by DiSC3(5) dye-based spectrofluorometric analysis. In kind it is functional, organism-based. Summed up: (§3)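 Membrane potential assay with DiSC3(5): dye added to cells until maximal uptake, seen as a fluorescence minimum (about 10 min). Compounds then added and depolarization followed as the fluorescence increase over a further 10 min.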

In test [7] the test system is Enterococcus faecium. Put plainly: Antibacterial activity against vancomycin-resistant VanA phenotype of Enterococcus faecium ATCC 51559 assessed as induction of membrane depolarization at 10 uM measured for 10 mins by DiSC3(5) dye-based spectrofluorometric analysis. In kind it is functional, organism-based. The essentials:
as §3

Test [8] has as its system Staphylococcus aureus. The test can be described thus: Antibacterial activity against methicillin-resistant Staphylococcus aureus ATCC 33591 assessed as induction of cytoplasmic membrane permeabilization at 10 uM measured for 10 mins by propidium iodide uptake assay. In kind it is functional, organism-based. Summed up:
(§4)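 Mid-log (6 h) cells harvested at 4 °C, washed and resuspended in PBS pH 7.2. Compound added to cells with 10 μM propidium iodide. Fluorescence (ex 535/em 617 nm) monitored 10 min at RT; the rise in PI fluorescence taken as inner membrane permeabilization.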

For test [9], the system named is Enterococcus faecium. The test can be described thus: Antibacterial activity against vancomycin-resistant VanA phenotype of Enterococcus faecium ATCC 51559 assessed as induction of cytoplasmic membrane permeabilization at 10 uM measured for 10 mins by propidium iodide uptake assay. The class given is functional, organism-based. Summed up:
as §4

In test [10] the test system is Enterococcus faecium. Put plainly: Antibacterial activity against vancomycin-resistant VanA phenotype of Enterococcus faecium ATCC 51559 assessed as leakage of intracellular potassium ion at 10 uM measured for 10 mins by PBFI-AM dye-based spectrofluorometric analysis. The class given is functional, organism-based. Summed up:
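Mid-log (6 h) cells washed twice and resuspended in 10 mM HEPES pH 7.2 with 0.5% glucose. Signal stabilized 60 s at RT, then 1 μM PBFI-AM added and a 2 min baseline recorded before compound.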

The structures appear in SMILES notation. Activity calls are given as the source filed them. The rule behind the calls is not given here.

As for `CC[N+](C)(C)CCCNC(=O)[C@H]1NC(=O)[C@H]2NC(=O)[C@H](NC(=O)[C@@H]3NC(=O)[C@H](CC(N)=O)NC(=O)[C@H](NC(=O)[C@@H](CC(C)C)NC)[C@H](O)c4ccc(c(Cl)c4)Oc4cc3cc(c4O[C@@H]3O[C@H](CO)[C@@H](O)[C@H](O)[C@H]3O[C@H]3C[C@](C)(N)[C@H](O)[C@H](C)O3)Oc3ccc(cc3Cl)[C@H]2O)c2ccc(O)c(c2)-c2c(O)cc(O)cc21`, the MIC is 0.39 µM in the test on Staphylococcus aureus [1]; 2.42 µM in the test on Staphylococcus aureus [2]; 1.3 µM with Staphylococcus aureus [3]; 0.45 µM in the test with Enterococcus faecium [4]; more than 100 µM in the test with Enterococcus faecium [5]. In addition, the result in the test on Staphylococcus aureus [6], in the test with Enterococcus faecium [7], in the test with Staphylococcus aureus [8], in the test on Enterococcus faecium [9] and in the test with Enterococcus faecium [10] was inactive.

For `CCCCCCCCCCCCCC[N+](C)(C)CCCNC(C)=O`, the outcome with Enterococcus faecium [7], in the test with Enterococcus faecium [9] and in the test with Enterococcus faecium [10] was inactive.

In the case of `CCCC[N+](C)(C)CCCNC(=O)[C@H]1NC(=O)[C@H]2NC(=O)[C@H](NC(=O)[C@@H]3NC(=O)[C@H](CC(N)=O)NC(=O)[C@H](NC(=O)[C@@H](CC(C)C)NC)[C@H](O)c4ccc(c(Cl)c4)Oc4cc3cc(c4O[C@@H]3O[C@H](CO)[C@@H](O)[C@H](O)[C@H]3O[C@H]3C[C@](C)(N)[C@H](O)[C@H](C)O3)Oc3ccc(cc3Cl)[C@H]2O)c2ccc(O)c(c2)-c2c(O)cc(O)cc21`, the MIC is 0.37 µM in the test on Staphylococcus aureus [1]; 0.6 µM with Staphylococcus aureus [2]; 1.14 µM in the test on Staphylococcus aureus [3]; 0.31 µM in the test with Enterococcus faecium [4]; more than 100 µM with Enterococcus faecium [5]. Moreover, the result in the test on Staphylococcus aureus [6], with Enterococcus faecium [7], in the test on Staphylococcus aureus [8], in the test on Enterococcus faecium [9] and with Enterococcus faecium [10] was inactive.

For the molecule `CCCCCCCCCCCCCCNCCCNC(=O)[C@H]1NC(=O)[C@H]2NC(=O)[C@H](NC(=O)[C@@H]3NC(=O)[C@H](CC(N)=O)NC(=O)[C@H](NC(=O)[C@@H](CC(C)C)NC)[C@H](O)c4ccc(c(Cl)c4)Oc4cc3cc(c4O[C@@H]3O[C@H](CO)[C@@H](O)[C@H](O)[C@H]3O[C@H]3C[C@](C)(N)[C@H](O)[C@H](C)O3)Oc3ccc(cc3Cl)[C@H]2O)c2ccc(O)c(c2)-c2c(O)cc(O)cc21`, the MIC in the test with Staphylococcus aureus [1] was determined as 0.55 µM; with Staphylococcus aureus [2], 0.61 µM; in the test on Staphylococcus aureus [3] it was 1 µM; with Enterococcus faecium [4] it was 0.4 µM; in the test on Enterococcus faecium [5] it was 5 µM. Moreover, the outcome in the test on Enterococcus faecium [7], in the test with Enterococcus faecium [9] and in the test on Enterococcus faecium [10] was inactive.

Regarding `CN[C@H]1C(=O)N[C@@H]2Cc3ccc(cc3)Oc3cc4cc(c3O[C@@H]3O[C@H](C(=O)O)[C@@H](O)[C@H](O)[C@H]3NC(=O)CCCCCCCCC(C)C)Oc3ccc(cc3Cl)[C@@H](O)[C@@H]3NC(=O)[C@H](NC(=O)[C@@H]4NC(=O)[C@@H](NC2=O)c2cc(cc(O)c2Cl)Oc2cc1ccc2O)c1ccc(O)c(c1)-c1c(O[C@H]2O[C@H](CO)[C@@H](O)[C@H](O)[C@@H]2O)cc(O)cc1[C@@H](C(=O)NCCCN(C)C)NC3=O` [DALBAVANCIN], the MIC90 was 0.04 µM with Staphylococcus aureus [1], 0.04 µM with Staphylococcus aureus [2], 0.08 µM in the test on Enterococcus faecium [4] and more than 18 µM in the test with Enterococcus faecium [5].

As for `CCCCCCCCCCNCCN[C@@]1(C)C[C@H](O[C@H]2[C@H](Oc3c4cc5cc3Oc3ccc(cc3Cl)[C@@H](O)[C@@H](NC(=O)[C@@H](CC(C)C)NC)C(=O)N[C@@H](CC(N)=O)C(=O)N[C@H]5C(=O)N[C@H]3C(=O)N[C@H](C(=O)N[C@H](C(=O)O)c5cc(O)c(CNCP(=O)(O)O)c(O)c5-c5cc3ccc5O)[C@H](O)c3ccc(c(Cl)c3)O4)O[C@H](CO)[C@@H](O)[C@@H]2O)O[C@@H](C)[C@H]1O` [TELAVANCIN], the MIC90 with Staphylococcus aureus [1] is 0.3 µM; with Staphylococcus aureus [2], 0.3 µM; in the test with Enterococcus faecium [4] it was 0.15 µM; with Enterococcus faecium [5], 4 µM.
